According to ChEMBL document CHEMBL1130340, “Semisynthetic derivatives of purpuromycin as potential topical agents for vaginal infections” (1997):
Values after ≈ are worked out from the molar mass of the structure shown.

What was measured:
Format in all cases: functional
[1] = test system: Bacteroides fragilis; assay: In vitro antimicrobial activity against Bacteroides fragilis ATCC 25285
Procedure, shortened: (§1)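 Anaerobe MIC by broth microdilution in Wilkins-Chalgren broth; inoculum 5 × 10^5 cfu/mL; 37 °C.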

[2] = test system: Candida albicans; assay: In vitro antimicrobial activity against Candida albicans L145
Procedure, shortened: (§2)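 Candida: broth microdilution MIC in phosphate-buffered Yeast Nitrogen Base broth with glucose (1% w/v) and L-asparagine (0.15% w/v); inoculum about 10^4 cfu/mL; 37 °C, 20–24 h.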

[3] = test system: Enterococcus faecalis; assay: In vitro antimicrobial activity against Enterococcus faecalis ATCC 7080
Procedure, shortened: (§3)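 Broth microdilution MIC in Oxoid Iso-Sensitest broth; inoculum about 10^4 cfu/mL; 37 °C for 20–24 h.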

[4] = test system: Escherichia coli; assay: In vitro antimicrobial activity against Escherichia coli L47; procedure, shortened: as §3
[5] = test system: Haemophilus influenzae; assay: In vitro antimicrobial activity against Haemophilus influenza ATCC 19418
Procedure, shortened: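 Broth microdilution MIC in Brain Heart Infusion broth plus 1% (v/v) supplement C; inoculum about 10^4 cfu/mL; 37 °C.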

[6] = test system: Neisseria gonorrhoeae; assay: In vitro antimicrobial activity against Neisseria gonorrhoeae L997
Procedure, shortened: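 Broth microdilution MIC in GC Base broth plus 1% (v/v) IsoVitaleX; inoculum about 10^4 cfu/mL; 37 °C.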

[7] = test system: Pseudomonas aeruginosa; assay: In vitro antimicrobial activity against Pseudomonas aeruginosa ATCC 10145; procedure, shortened: as §3
[8] = test system: Cutibacterium acnes; assay: In vitro antimicrobial activity against Propionibacterium acnes ATCC 6919; procedure, shortened: as §1
[9] = test system: Staphylococcus aureus; assay: In vitro antimicrobial activity against Staphylococcus aureus L1 65 30% bovine serum
Procedure, shortened: (§4)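 Broth microdilution MIC against S. aureus L165 in Iso-Sensitest broth, 37 °C, 20–24 h.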

[10] = test system: Staphylococcus aureus; assay: In vitro antimicrobial activity against Staphylococcus aureus L165; procedure, shortened: as §3
[11] = test system: Staphylococcus aureus; assay: In viro antimicrobial activity against Staphylococcus aureus L165 10 x e+6 cfu/ml; procedure, shortened: as §4
[12] = test system: Staphylococcus haemolyticus; assay: In vitro antimicrobial activity against Staphylococcus haemolyticus L602; procedure, shortened: as §3
[13] = test system: Streptococcus pneumoniae; assay: In vitro antimicrobial activity against Streptococcus pneumoniae L44
Procedure, shortened: (§5)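 Streptococci: broth microdilution MIC in Todd Hewitt broth; inoculum about 10^4 cfu/mL; 37 °C, 20–24 h.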

[14] = test system: Streptococcus pyogenes; assay: In vitro antimicrobial activity against Streptococcus pyogenes L49; procedure, shortened: as §5
[15] = test system: Proteus vulgaris; assay: In vitro antimicrobial activity against Proteus vulgaris ATCC881; procedure, shortened: as §3
[16] = test system: Staphylococcus epidermidis; assay: In vitro antimicrobial activity against Staphylococcus epidermidis ATCC 12228; procedure, shortened: as §3
[17] = test system: Nakaseomyces glabratus; assay: In vitro antimicrobial activity against Candida glabrata (1)1; procedure, shortened: as §2
[18] = test system: Candida albicans; assay: In vitro antimicrobial activity against Candida albicans (24); procedure, shortened: as §2
[19] = test system: Candida; assay: Minimum inhibition concentration for 50% inhibition against Candida species; procedure, shortened: as §2
[20] = test system: Candida; assay: Minimum inhibition concentration for 90% inhibition against Candida species; procedure, shortened: as §2
[21] = test system: Gardnerella vaginalis; assay: In vitro antimicrobial activity against Gardnerella vaginalis (MIC50)
Procedure, shortened: (§6)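 Agar dilution MIC in Casman medium with 5% (v/v) whole and 0.15% (v/v) lysed rabbit blood; inoculum about 10^5 cfu; 48 h at 37 °C under N2-CO2-H2 (80:10:10).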

[22] = test system: Gardnerella vaginalis; assay: In vitro antimicrobial activity against Gardnerella vaginalis (MIC90); procedure, shortened: as §6
[23] = test system: Trichomonas vaginalis; assay: In vitro antimicrobial activity against Trichomonas vaginalis
Procedure, shortened: (§7)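 Broth microdilution in Trichomonas Culture Medium Base plus 10% horse serum; about 10^5 cells/mL; 48 h at 37 °C under N2-CO2-H2; MIC read by microscopy for viable (motile) protozoa.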

[24] = test system: Candida tropicalis; assay: In vitro antimicrobial activity against Candida tropicalis (2); procedure, shortened: as §2
[25] = test system: Nakaseomyces glabratus; assay: In vitro antimicrobial activity against Candida glabrata (1); procedure, shortened: as §2
[26] = test system: Candida tropicalis; assay: In vitro antimicrobial activity against Candida tropicalis; procedure, shortened: as §2
[27] = test system: Trichomonas vaginalis; assay: Antimicrobial activity against Trichomonas vaginalis; procedure, shortened: as §7

| MIC [1] | MIC [2] | MIC [3] | MIC [4] | MIC [5] | MIC [6] | MIC [7] | MIC [8] | MIC [9] | MIC [10] | MIC [11] | MIC [13] | MIC [14] | MIC [15] | MIC [16] | MIC [18] | MIC50 [19] | MIC90 [20] | MIC50 [21] | SMILES | MIC [12] | further results |
| --- | --- | --- | --- | --- | --- | --- | --- | --- | --- | --- | --- | --- | --- | --- | --- | --- | --- | --- | --- | --- | --- |
| 0.5 µg/mL (≈ 0.75 µM) | > 128 µg/mL | 0.13 µg/mL (≈ 0.195 µM) | > 128 µg/mL | 1 µg/mL (≈ 1.5 µM) | 0.13 µg/mL (≈ 0.195 µM) | > 128 µg/mL | 0.016 µg/mL (≈ 0.024 µM) | 2 µg/mL (≈ 3 µM) | 0.13 µg/mL (≈ 0.195 µM) | 0.13 µg/mL (≈ 0.195 µM) | 0.06 µg/mL (≈ 0.09 µM) | 0.13 µg/mL (≈ 0.195 µM) | > 128 µg/mL | 0.06 µg/mL (≈ 0.09 µM) |  |  |  |  | COC(=O)c1cc2cc3c(c(O)c2c(=O)o1)OC1(CC2=C(O1)C(=O)c1c(O)c(NCCNC(=O)OC(C)(C)C)cc(O)c1C2=O)CC3O (stereo unspecified) | 0.06 µg/mL (≈ 0.09 µM) |  |
| > 128 µg/mL | > 128 µg/mL | 2 µg/mL (≈ 3.53 µM) | > 128 µg/mL | 32 µg/mL (≈ 56.5 µM) | 64 µg/mL (≈ 113 µM) | > 128 µg/mL | 0.5 µg/mL (≈ 0.883 µM) | 8 µg/mL (≈ 14.1 µM) | 1 µg/mL (≈ 1.77 µM) | 1 µg/mL (≈ 1.77 µM) | 1 µg/mL (≈ 1.77 µM) | 2 µg/mL (≈ 3.53 µM) | > 128 µg/mL | 1 µg/mL (≈ 1.77 µM) |  |  |  |  | COC(=O)c1cc2cc3c(c(O)c2c(=O)o1)OC1(CC2=C(O1)C(=O)c1c(O)c(NCCN)cc(O)c1C2=O)CC3O (stereo unspecified) | 1 µg/mL (≈ 1.77 µM) |  |
| 0.06 µg/mL (≈ 0.109 µM) | 2 µg/mL (≈ 3.63 µM) | 0.06 µg/mL (≈ 0.109 µM) | > 128 µg/mL | 0.06 µg/mL (≈ 0.109 µM) | 0.06 µg/mL (≈ 0.109 µM) | > 128 µg/mL | 0.06 µg/mL (≈ 0.109 µM) | 1 µg/mL (≈ 1.81 µM) | 0.06 µg/mL (≈ 0.109 µM) | 0.06 µg/mL (≈ 0.109 µM) | 0.06 µg/mL (≈ 0.109 µM) | 0.06 µg/mL (≈ 0.109 µM) | > 128 µg/mL | 0.06 µg/mL (≈ 0.109 µM) | 0.25 µg/mL (≈ 0.453 µM) | 2 µg/mL (≈ 3.63 µM) | 4 µg/mL (≈ 7.25 µM) | 2 µg/mL (≈ 3.63 µM) | CCNc1cc(O)c2c(c1O)C(=O)C1=C(CC3(CC(O)c4cc5cc(C(=O)OC)oc(=O)c5c(O)c4O3)O1)C2=O (stereo unspecified) | 0.06 µg/mL (≈ 0.109 µM) | MIC [17]: 32 µg/mL (≈ 58 µM); MIC90 [22]: 2 µg/mL (≈ 3.63 µM); MIC [23]: 8 µg/mL (≈ 14.5 µM); MIC [24]: 64 µg/mL (≈ 116 µM) |
| 0.03 µg/mL (≈ 0.0531 µM) | > 128 µg/mL | 0.06 µg/mL (≈ 0.106 µM) | > 128 µg/mL | 0.13 µg/mL (≈ 0.23 µM) | 0.06 µg/mL (≈ 0.106 µM) | > 128 µg/mL |  | 2 µg/mL (≈ 3.54 µM) | 0.03 µg/mL (≈ 0.0531 µM) | 0.03 µg/mL (≈ 0.0531 µM) | 0.03 µg/mL (≈ 0.0531 µM) | 0.13 µg/mL (≈ 0.23 µM) | > 128 µg/mL | 0.016 µg/mL (≈ 0.0283 µM) |  |  |  |  | CCCNc1cc(O)c2c(c1O)C(=O)C1=C(CC3(CC(O)c4cc5cc(C(=O)OC)oc(=O)c5c(O)c4O3)O1)C2=O (stereo unspecified) | 0.06 µg/mL (≈ 0.106 µM) |  |
| 0.06 µg/mL (≈ 0.0991 µM) | 8 µg/mL (≈ 13.2 µM) | 0.03 µg/mL (≈ 0.0496 µM) | > 128 µg/mL | 0.06 µg/mL (≈ 0.0991 µM) | 0.06 µg/mL (≈ 0.0991 µM) | > 128 µg/mL | 0.008 µg/mL (≈ 0.0132 µM) | 2 µg/mL (≈ 3.3 µM) | 0.016 µg/mL (≈ 0.0264 µM) | 0.03 µg/mL (≈ 0.0496 µM) | 0.06 µg/mL (≈ 0.0991 µM) | 0.13 µg/mL (≈ 0.215 µM) | > 128 µg/mL | 0.016 µg/mL (≈ 0.0264 µM) |  |  |  |  | COC(=O)c1cc2cc3c(c(O)c2c(=O)o1)OC1(CC2=C(O1)C(=O)c1c(O)c(NCC(F)(F)F)cc(O)c1C2=O)CC3O (stereo unspecified) | 0.016 µg/mL (≈ 0.0264 µM) |  |
| 0.06 µg/mL (≈ 0.115 µM) | 32 µg/mL (≈ 61.1 µM) | 0.06 µg/mL (≈ 0.115 µM) | > 128 µg/mL | 0.06 µg/mL (≈ 0.115 µM) | 0.03 µg/mL (≈ 0.0573 µM) | > 128 µg/mL | 0.008 µg/mL (≈ 0.0153 µM) | 1 µg/mL (≈ 1.91 µM) | 0.03 µg/mL (≈ 0.0573 µM) | 0.06 µg/mL (≈ 0.115 µM) | 0.016 µg/mL (≈ 0.0306 µM) | 0.03 µg/mL (≈ 0.0573 µM) | > 128 µg/mL | 0.03 µg/mL (≈ 0.0573 µM) | 2 µg/mL (≈ 3.82 µM) | 64 µg/mL (≈ 122 µM) | 128 µg/mL (≈ 245 µM) | 0.06 µg/mL (≈ 0.115 µM) | COC(=O)c1cc2cc3c(c(O)c2c(=O)o1)OC1(CC2=C(O1)C(=O)c1c(O)c(N)cc(O)c1C2=O)CC3O (stereo unspecified) | 0.06 µg/mL (≈ 0.115 µM) | MIC [25]: 32 µg/mL (≈ 61.1 µM); MIC [26]: 128 µg/mL (≈ 245 µM); MIC90 [22]: 0.06 µg/mL (≈ 0.115 µM); MIC [27]: 0.5 µg/mL (≈ 0.955 µM) |
